# Rows were chosen to be rich in hits. Some 2.8% of all compounds tested hit in one or more screens of this group.
# NPY-Y1 PAM-ag = human NPY-Y1 potentiation or agonism, primary screen; P25929; NPY-Y1 expressing cells, potentiator/agonist activation; activation, % at 3.6 µM; actives 0.37% (n = 220,000); AID 1304; in the data active = activation above about 33%, passing the limit was not always enough;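 also: cells stimulated with NPY at EC10 then isoproterenol at EC100; 0% = low agonist plus stimulus and 100% = saturating agonist plus stimulus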
# Target sequence (P25929 whole entry, looked up): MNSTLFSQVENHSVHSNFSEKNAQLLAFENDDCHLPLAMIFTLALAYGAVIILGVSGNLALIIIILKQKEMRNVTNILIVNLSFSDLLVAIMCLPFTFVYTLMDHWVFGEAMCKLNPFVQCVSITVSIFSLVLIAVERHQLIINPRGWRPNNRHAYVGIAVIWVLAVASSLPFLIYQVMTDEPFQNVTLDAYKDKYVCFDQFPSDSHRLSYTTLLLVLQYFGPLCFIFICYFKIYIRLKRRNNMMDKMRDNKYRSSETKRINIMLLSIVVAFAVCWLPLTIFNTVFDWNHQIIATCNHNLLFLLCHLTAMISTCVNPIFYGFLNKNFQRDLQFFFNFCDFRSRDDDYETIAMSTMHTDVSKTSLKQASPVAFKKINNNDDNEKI
# Measles CPE = protection of cells from measles virus; actives 1.5% (n = 140,000); Measles virus-infected cells, CPE protection, absorbance; AID 841; protection (pct of control), % at 4 µM; in the data active = protection mostly above about 24%, no sharp cut-off; inactive = mostly below about 26%
# MDM2 E3 inh = blocks human Mdm2 ubiquitin ligase activity; Q00987; cell-based MDM2 ubiquitination luciferase reporter, 2 h; 0 = plate control, 100 = twice control, blank-subtracted; signal enhancement, % at 5 µM; actives 0.11% (n = 210,000); AID 1230;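 active = signal enhancement of 30% or more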;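 also: luminescence tracks abundance of the self-degrading MDM2-luciferase fusion protein; higher signal means inhibition of MDM2 E3 ligase activity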
#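 Material: stable MDM2–luciferase fusion reporter cells / Quantity: 2000 cells/well / Dosing: single 5 µM compound dose, 0.2% final DMSO / Buffer or medium: DMEM / Schedule: 4 h cell settling then 2 h compound exposure, 37 °C / Detection: luminescence with SteadyLite reagent, 15 min at room temperature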
# NPY-Y2 antag = blocks the human neuropeptide Y Y2 receptor | AID 793 | P49146 | actives 0.99% (n = 140,000) | inhibition, % at 2.7 µM | NPY-Y2 expressing cells, antagonist mode; in the data active = inhibition above about 17%;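 also: 0% = vehicle with agonist challenge and 100% = reference antagonist with challenge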
# NPY-Y2 PAM-ag = human NPY-Y2 potentiation or agonism, primary screen. AID 1359. P49146. cells expressing NPY-Y2, potentiator/agonist read-out. actives 0.45% (n = 220,000). activation, % at 3.6 µM; in the data active = activation above about 27%;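 also: cells stimulated with NPY near EC25 plus isoproterenol at EC100; 0% = vehicle plus submaximal agonist and 100% = vehicle plus saturating agonist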
# NPY-Y1 antag = antagonists of human neuropeptide Y receptor Y1; HEK293-CNG Y1 cells, membrane potential fluorescence; NPY at EC95, then isoproterenol; actives 1% (n = 200,000); P25929; inhibition, % at 3.6 µM;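 active = inhibition above the campaign mean inhibition of all tested compounds plus 3 SD, cut at about 20% in these data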;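 also: 0% = DMSO wells given NPY plus isoproterenol and 100% = isoproterenol alone without NPY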
#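 material = HEK293 cells with Y1 receptor plus CNG channel | also added = NPY 25 nM then isoproterenol 1 µM plus Ro 20-1724 25 µM | schedule = dye 3 h, compound 60 min room temperature, stimulation 45 min | measured by = membrane potential fluorescence | benchmarks = high control isoproterenol alone, low control NPY with isoproterenol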
# Starred values were filed as active, the others as inactive; . = no result given.
SMILES,NPY-Y1 PAM-ag,Measles CPE,MDM2 E3 inh,NPY-Y2 antag,NPY-Y2 PAM-ag,NPY-Y1 antag
Cc1cc(Cl)c(OCCCN(C)C)c(Br)c1,-15,48*,-6,8,-5,7
CSCCC(=O)N1C(C)CCCC1C(=O)O (stereo unspecified),9,26*,-18,3,3,3
Cc1cc(C)n2ncc(C(=O)NC3CCCCC3)c2n1,9,.,1,.,3,3
CSc1ccccc1NC(=O)c1cc(-c2cccnc2)nc2ccc(Br)cc12,-58,.,-14,.,-41,9
O=C(c1ccccn1)N1CC=C(c2ccccc2)CC1,-31,.,-7,.,5,5
COc1ccc(-c2nc(C)c(C(C)=O)n2O)cc1,23,8,30*,-2,17,-2
COc1cccc(/C=C/C(=O)NCc2ccc(S(N)(=O)=O)cc2)c1,4,.,-15,.,0,.
O=C(COc1ccc2ccccc2c1)NCCNC(=O)COc1ccc2ccccc2c1,-2,85*,-9,4,2,6
CS(=O)(=O)N(CC(=O)NCc1ccc2c(c1)OCO2)Cc1ccccc1,-2,7,-8,-1,12,1
CC1CC(C)CN(C(=O)C2CCCN(S(=O)(=O)c3cccc4nonc34)C2)C1 (stereo unspecified),5,53*,1,1,2,-1
COc1ccc(N(C(=O)CCl)C(C(=O)NCCc2ccccc2)c2cccs2)cc1 (stereo unspecified),54*,0,-14,2,35*,0
O=C(Nc1ccccc1-c1ccccc1)C(c1ccccc1)c1ccccc1,-17,3,-3,13,-3,4
CC1CN(C(=O)CSc2nc(-c3ccccc3)cs2)CC(C)O1 (stereo unspecified),9,22,-5,-2,-7,-5
COc1ccc(NC(=O)COC(=O)c2c3c(nc4ccccc24)CCCC3)cc1Cl,-55,0,-8,19*,-11,24*
CC(=O)c1ccc(NC(=O)Nc2ccc(NS(=O)(=O)c3ccc(C)cc3)cc2)cc1,45*,16,-5,-9,40*,-12
O=C(Nc1nc(-c2cccs2)cs1)c1ccc(Cl)cc1,39,49*,-10,9,1,9
COc1ccc(NC(=O)/C(Cl)=C(/Cl)S(=O)Cc2ccc(Cl)cc2)cn1 (stereo unspecified),-2,.,39*,.,-4,2
Cc1ccccc1-n1c(SCc2csc(Nc3ccccc3)n2)nnc1-c1cccnc1,-13,10,-20,3,-5,1
C/C(=N\NC(=O)OC(C)(C)C)c1cccc([N+](=O)[O-])c1,4,11,-14,0,1,3
Cc1csc(=N)n1CC(=O)N1CCc2ccccc21,-9,26*,-12,5,-11,4
O=C(Nc1cc(C(F)(F)F)ccc1N1CCOCC1)C1Cc2ccccc2CN1C(=O)c1ccco1 (stereo unspecified),2,6,-5,19*,8,26*
CN(C(=O)c1ccccn1)C1(C(=O)NC2CCCCC2)CCCCC1,9,6,-8,8,-3,7
CCCc1[nH][nH]c(=O)c1C(c1cccc(Cl)c1)C(C#N)C#N (stereo unspecified),-29,19,5,58*,-8,50*
CS(=O)(=O)N(Cc1ccc(C(=O)NCc2ccco2)cc1)c1ccccc1,1,34*,-23,5,-5,-3
CCCCSc1ccc2nc(-c3ccc(C#N)cc3)cn2c1,-20,43*,-10,7,-29,10
SMILES,NPY-Y1 PAM-ag,Measles CPE,MDM2 E3 inh,NPY-Y2 antag,NPY-Y2 PAM-ag,NPY-Y1 antag
COc1cc(CC(=O)OCC(=O)Nc2cc([N+](=O)[O-])ccc2Cl)cc(OC)c1OC,-16,6,0,3,7,7
CCOC(=O)c1c(C)[nH]c(-c2csc(N)n2)c1C,0,.,-14,.,4,1
O=C(OCC(=O)N1CCCc2ccccc21)c1cccnc1Cl,-1,39*,-3,1,16,1
O=C(O)C(Cc1ccccc1)N1C(=O)/C(=C/c2ccccc2)SC1=S (stereo unspecified),-48,3,8,16,-17,13
CCn1nnnc1SCC(=O)N1CCOCC1,-6,28*,11,1,-3,0
COC(=O)[C@@H]1CC[C@H](C)[C@@H](c2ccc(C)cc2)N1C(=O)c1ccc(/C=N/OCC[C@@H]2C=C[C@H](OC(C)=O)[C@@H](COC(C)=O)O2)cc1,0,2,.,16,3,4
Nc1nc(Nc2ccccc2)nc2ccccc12,73*,1,-19,5,68*,-9
CCN(CC)c1ccc(/C=C2/C(=O)c3ccc(C(=O)O)cc3C2=O)cc1,-17,11,63*,7,7,-3
N/C(=N\OCc1ccc([N+](=O)[O-])cc1)c1ccncc1,-6,.,4,.,1,2
O=C(CN1CCN(c2ccc(C(F)(F)F)cn2)CC1)NCc1ccc2c(c1)OCO2,-23,.,-17,.,-5,.
CC1(C)C2CCC1(CS(=O)(=O)N1CCC(C(=O)O)CC1)C(=O)C2 (stereo unspecified),14,.,-5,.,-5,.
CCOc1ccccc1Nc1nc(N)nc(CSc2nccc(C)n2)n1,-14,24*,9,3,-9,-1
CCc1c(C(=O)N/N=C/c2ccc(C)o2)csc1C,-9,11,.,1,-12,5
Cc1cc(-c2ccccc2)c2c(=O)[nH][nH]c2n1,6,16,-11,2,14,0
CCS(=O)(=O)N1Cc2ccccc2CC1C(=O)N1CCN(c2ccccc2)CC1 (stereo unspecified),12,62*,-19,1,-2,3
CS(=O)(=O)N(Cc1ccc(C(=O)NCCSCc2ccco2)cc1)c1ccccc1,-11,3,-15,4,-7,4
CC(C)NCC(O)COC1C2CC3CC(C2)CC1C3 (stereo unspecified),48*,.,-9,.,32*,-9
Cc1ccc(NC(=O)c2cc([N+](=O)[O-])ccc2NCc2cccnc2)cc1Cl,39*,8,-1,-4,15,-6
CCC1(C)CC(c2csc(N)n2)CCO1 (stereo unspecified),8,65*,-2,3,14,4
CCOn1c(=O)c(-c2cccs2)[n+]([O-])c2ccccc21,-5,4,-19,8,-3,10
COc1ccccc1CNC(=O)CSc1nc2ccccc2c(=O)n1CCCN1CCOCC1,20,.,-1,.,13,5
Fc1ccccc1CSc1nnc(-c2cccnc2)o1,-1,.,-9,.,-3,-1
CC1(C)Cc2nc(-c3ccccc3)nc(SCC(O)CO)c2CO1 (stereo unspecified),-7,.,-12,.,10,.
Cc1ccc(S(=O)(=O)CNC(=S)c2cccc(Cl)c2)cc1,-19,43*,-8,4,1,-3
CCOC(=O)Cc1c(C)nc2cc(C)nn2c1C,2,2,-1,1,10,2
C(=N\Nc1nc(Nc2ccccc2)nc(N2CCCCC2)n1)/c1ccco1,13,.,0,.,2,1
Cn1c(N)c(C(=O)COC(=O)CCc2c[nH]c3ccccc23)c(=O)n(C)c1=O,-26,22,-22,6,-27,18
